ERp5 inh: blocks human ERp5 reductase activity on insulin; ERp5 insulin aggregation, absorbance 650 nm, 90 min; inhibition, % at 9.99 µM; hit rate 0.05% among 350,000; AID 651711;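 active means mean replicate inhibition above about 25%, with every replicate also reaching it, limit read from the data, passing the limit was not always enough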
Target sequence (Q15084 whole entry, looked up): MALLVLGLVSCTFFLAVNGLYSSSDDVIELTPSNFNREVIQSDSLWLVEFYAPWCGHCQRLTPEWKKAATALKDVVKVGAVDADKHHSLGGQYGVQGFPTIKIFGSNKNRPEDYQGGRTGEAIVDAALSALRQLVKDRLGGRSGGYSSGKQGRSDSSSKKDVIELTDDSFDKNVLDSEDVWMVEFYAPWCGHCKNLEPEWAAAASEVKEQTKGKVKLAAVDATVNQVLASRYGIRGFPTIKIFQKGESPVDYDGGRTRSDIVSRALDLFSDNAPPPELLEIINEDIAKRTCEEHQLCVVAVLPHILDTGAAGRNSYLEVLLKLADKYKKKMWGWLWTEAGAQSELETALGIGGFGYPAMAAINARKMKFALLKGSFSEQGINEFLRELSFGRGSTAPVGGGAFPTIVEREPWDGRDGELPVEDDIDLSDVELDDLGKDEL
DENV2 CPE: inhibitors of DENV2 cytopathic effect; hit rate 1.7% among 350,000; CPE inhibition, % at 9.99 µM; DENV2-infected cells, cytopathic effect rescue, plate reader; in the data active means CPE inhibition above about 20%, passing the limit was not always enough; tested in BHK-21 cells;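 further: 0% = median of neutral control wells and 100% = median of positive control wells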
C2C12 statin: suppressors of simvastatin-induced myotoxicity in C2C12 myotubes; ATP luminescence, 48 h; scaled: DMSO 0, geranylgeraniol control 100; rescue of ATP level, % at 7.49 µM; hit rate 0.78% among 330,000; AID 602340;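 active means mean ATP rescue above about 67%, or every replicate alone reaching that limit, limit read from the data, passing the limit was not always enough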;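 further: myotubes were challenged with 10 µM simvastatin during compound exposure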
PDI turbidity: blocks human protein disulfide isomerase activity; PDI insulin aggregation turbidity, A650, 90 min; inhibition, % at 10 µM; hit rate 0.052% among 350,000;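 active means mean inhibition across replicates of 30% or more, whatever share of single replicates reach that level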
F508del corr: CFTR F508del correction in bronchial cells. AID 720511. CFBE cells, YFP halide quenching; stimulated with forskolin plus potentiator P3; % fluorescence drop versus neutral controls. activity (quench increase), % at 7.58 µM. hit rate 0.36% among 350,000;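 active means mean added fluorescence quench of at least 8% versus neutral control, with both replicates also reaching 8%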;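 further: cells transiently co-express mutant CFTR-F508del with the halide-sensitive YFP; corrector assay measuring rescue of mutant channel to the surface after 24 h compound exposure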
Cneo AK release: causes C. neoformans cell lysis | adenylate kinase release luminescence, 4 h; normalised: neutral wells 0, clomiphene wells 100 | lysis activity, % at 15 µM | hit rate 0.2% among 360,000 | AID 651654;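 active means mean lysis activity across replicates of at least 80%, whatever share of replicates individually reach that level; inactive means mean lysis activity below 80%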
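Test system: log-phase Cryptococcus neoformans yeast cells; Quantity: yeast cell density of 5 × 10^6 cells/mL; Buffer or medium: YPD; Doses: single compound concentration per well; Timing: 4 h at 37 °C static, read 1 h later; Measured by: AK luminescence; Read-out basis: lysis from increased AK signal; Control set: Clomiphene as positive control.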
* = called active by the depositor; ? = inconclusive; . = no result shown; ! = repeats disagree. Most compounds without a hit are left out; they make up all but 2.3% or so of the library.

SMILES	ERp5 inh	DENV2 CPE	C2C12 statin	PDI turbidity	F508del corr	Cneo AK release
O=C1C(c2ccccc2)C(c2ccccc2)NC(c2ccccc2)C1c1ccccc1 (stereo not given)	.	.	111*	-10	.	3
CCN(Cc1ccccc1)c1ccccc1	-1	37*	6	.	-2	1
CC(NC(=O)COc1ccccc1)C(c1ccccc1)N1CCN(C)CC1 (stereo not given)	.	.	90*	-6	.	4
Cc1ccc(S(=O)(=O)N(C)C[C@@H]2OCCCC[C@@H](C)Oc3ccc(NC(=O)Nc4ccc(F)cc4)cc3C(=O)N([C@@H](C)CO)C[C@@H]2C)cc1	1	-3	.	.	-3	-8
C=CCNC(=S)NNC(=O)c1cccn(Cc2ccc(Cl)cc2Cl)c1=O	-1	.	24	-4	.	4
COc1cccc(/C=C/C(=O)OCC(=O)NCCC2=CCCCC2)c1OC	8	3	4	-4	1	-1
CCn1nc(C(=O)OCC(=O)N(CCC#N)c2ccccc2)c2ccccc2c1=O	-1	75*	6	12	-2	-1
CO[C@H]1CN(C)C(=O)c2cc(NS(=O)(=O)c3ccc(C)cc3)ccc2OC[C@@H](C)N(C)C[C@H]1C	-2	11	-1	.	-1	0
O=[N+]([O-])c1cc(/C=N/NC(=S)Nc2ccccc2Cl)ccc1Cl	0	-6	-4	5	1	13
C[C@@H]1CCCCO[C@@H](CN(C)C(=O)Nc2ccc(C(F)(F)F)cc2)[C@H](C)CN([C@H](C)CO)C(=O)c2cc(NS(=O)(=O)c3ccccc3)ccc2O1	-2	38*	.	.	-2	-1
COc1ccc(NC(=O)N(C)C[C@@H]2OCc3ccccc3-c3c(n(C)c4ccccc34)C(=O)N([C@@H](C)CO)C[C@H]2C)cc1	6	-10	.	.	-1	41
CCNC(=O)C[C@H]1CC[C@H]2[C@H](COc3ccc(NC(=O)c4cc(C)on4)cc3C(=O)N2C)O1	0	-7	8	.	1	-1
COCC(=O)NC[C@@H]1[C@@H](c2ccc(-c3ccccc3)cc2)[C@H](CO)N1C(C)=O	19	41*	-3	.	0	-1
C[C@@H]1CCCCO[C@@H](CN(C)Cc2ccc(Cl)c(Cl)c2)[C@H](C)CN([C@H](C)CO)C(=O)c2cc(NS(=O)(=O)c3ccc(Cl)cc3)ccc2O1	-3	13	.	.	3	7
CN(C(=O)c1ccccc1OC1CCN(S(C)(=O)=O)CC1)C1CCOC1 (stereo not given)	-6	-4	.	-5	8.5*	.
CCN(CC)c1ccc2cc(C(=O)NCc3ccc(F)cc3)c(=N)oc2c1	2	26*	-2	25	5	0
O=C(Nc1ccc(F)cc1)N[C@H]1CC[C@H](CC(=O)N2CCCCC2)O[C@H]1CO	-1	-4	6	.	0	0
Cc1ccc(-n2ncc3c(=O)[nH]c(SCC(=O)N4CCOCC4)nc32)cc1	.	.	129*	1	.	-2
COc1ccc(CN(C)C[C@H]2OCCCC[C@H](C)Oc3ccc(NS(=O)(=O)c4c(C)noc4C)cc3C(=O)N([C@@H](C)CO)C[C@@H]2C)cc1	.	6	.	.	1	1
CCCNC(=O)C[C@@H]1CC[C@H]2[C@@H](COC[C@@H](O)CN2C(=O)Nc2ccccc2OC)O1	3	-3	2	.	5	6
CC(=O)N(c1ccc2oc(=O)sc2c1)S(=O)(=O)c1ccccc1	.	.	.	-1	.	.
CCCCN1C(=O)/C(=C/C=C2\Oc3ccccc3N2CC)SC1=S	3	13	-18	5	17*	-3
CO[C@@H](CN(C)S(=O)(=O)c1ccc(C)cc1)[C@H](C)CN([C@H](C)CO)S(=O)(=O)c1cccc(Cl)c1	-2	7	-45	.	15*	-2
Cc1cccc(S(=O)(=O)N2CC[C@@H]3[C@H]2c2cc(-c4ccccc4F)ccc2N(C)[C@H]3CO)c1	-1	?	-14	.	2	14
COc1ccc(C=O)cc1CSc1nnc(COc2cccc3cccnc23)o1	.	.	138*	-5	.	2
SMILES	ERp5 inh	DENV2 CPE	C2C12 statin	PDI turbidity	F508del corr	Cneo AK release
C[C@H](CO)N1C[C@H](C)[C@H](CN(C)C(=O)c2ccncc2)Oc2cc(C3=CCCC3)ccc2S1(=O)=O	1	2	44	.	-1	3
CCC(=O)N(CC)C[C@@H]1[C@@H](c2ccccc2)[C@H](CO)N1C(C)=O	4	20*	2	.	-3	2
Nc1ccn([C@@H]2O[C@H](C(=O)N3CCN(C(=O)C(F)(F)F)CC3)[C@@H](O)[C@H]2O)c(=O)n1	-7	-8	.	.	-1	.
Cc1ccc(SC[C@H](Cc2ccccc2)N2CC[C@@H](C)CCC2=O)cc1	-2	94*	-9	-5	-2	1
COc1ccc(-c2cn(CC[C@H]3CC[C@@H](NC(=O)Nc4ccc(F)cc4)[C@H](CO)O3)nn2)cc1	-8	7	.	.	1	.
CCN(CC(=O)Nc1ccc(NC(C)=O)cc1)C(=O)c1ccc(N2CCC(C)CC2)c([N+](=O)[O-])c1	-12	1	-9	10	41*	-1
COc1ccc(-c2ccc([C@@H]3[C@H](CO)N4CCCCN(C(=O)NC(C)C)C[C@@H]34)cc2)cc1	0	64*	-5	.	0	-2
O=C(C[C@@H]1C[C@@H]2c3cc(NC(=O)c4ccc5c(c4)OCO5)ccc3O[C@@H]2[C@H](CO)O1)NC1CCCC1	-1	38*	2	.	-3	-2
CCC(=O)N[C@H]1CC[C@@H](CCn2cc(C3CC3)nn2)O[C@H]1CO	-1	7	5	.	3	23
COc1ccc(S(=O)(=O)Nc2ccc3c(c2)C(=O)N([C@@H](C)CO)C[C@H](C)[C@H](CN(C)S(=O)(=O)c2ccc(F)cc2)OCCCC[C@H](C)O3)cc1	20	1	174*	.	0	6
CCOC(=O)C1=C(C)Nc2ncnn2C1c1ccccc1F (stereo not given)	.	.	81*	2	.	6
O=C(Cc1cccc2ccccc12)Nc1cc(C(=O)O)cc(C(=O)O)c1	1	2	9	15	-3	-4
COc1ccc2c3c([nH]c2c1)[C@@H](CO)N(C(=O)CN(C)C)CC31CN(CC2CCCC2)C1	0	28*	.	.	-3	.
COc1ccc(NC(=O)N(C)C[C@H]2OCCCC[C@@H](C)Oc3ccc(NS(=O)(=O)c4ccccc4)cc3C(=O)N([C@@H](C)CO)C[C@H]2C)cc1	-4	17	.	.	1	2
O=C1Cc2cc(S(=O)(=O)N3CCNCC3)ccc2N1	1	34*	.	14	1	.
C[C@H](CO)N1C[C@H](C)[C@@H](CN(C)Cc2ccccc2)Oc2ccc(NC(=O)CCN3CCOCC3)cc2CC1=O	4	-1	-8	.	0	-2
COc1ccccc1CN(C)C(=O)c1cccc(S(=O)(=O)N2CCCc3ccccc32)c1	3	81*	-18	3	-3	1
C/C=C/c1ccc([C@@H]2[C@@H](CN(C)C(=O)CC)N(C(=O)C3CC3)[C@H]2CO)cc1	-2	-5	-1	.	-2	4
CC(C)NC(=O)N(C)C[C@H]1Oc2ncc(C#CC3CC3)cc2C(=O)N([C@@H](C)CO)C[C@H]1C	0	-5	-5	.	4	38

High-throughput results (PubChem BioAssay)
